From ChEMBL document CHEMBL2029221, “Acylprolinamides: a new class of peptide deformylase inhibitors with in vivo antibacterial activity” (Bioorg Med Chem Lett, 2012)
pIC50: −log10 of the molar value. ≈ marks a conversion by molar mass, not a printed value.

Legend:
[1] = system: Haemophilus influenzae; test: Antibacterial activity against Haemophilus influenzae Q1 by broth microdilution method; type: functional
Method in brief: (§1)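 Broth microdilution following NCCLS document M7-A4. Serial two-fold dilutions from 0.06 to 64 mcg/ml were tested. The MIC was the lowest concentration preventing visible growth, with the endpoint read with the aid of a mirror reader.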

[2] = system: Staphylococcus aureus; test: Antibacterial activity against Staphylococcus aureus Oxford by broth microdilution method; type: functional; method in brief: as §1
[3] = system: Enterococcus faecalis; test: Antibacterial activity against Enterococcus faecalis 7 by broth microdilution method; type: functional; method in brief: as §1
[4] = system: Streptococcus pneumoniae; test: Antibacterial activity against Streptococcus pneumoniae 1629 by broth microdilution method; type: functional; method in brief: as §1
[5] = molecular target: T1, Peptide deformylase (Streptococcus pneumoniae serotype 4 (strain ATCC BAA-334 / TIGR4), UniProt Q9F2F0); test: Inhibition of Streptococcus pneumoniae PDF assessed as formate release from fMAS peptide substrate after 20 mins by formate dehydrogenase coupled assay
T1 sequence (Q9F2F0 whole entry): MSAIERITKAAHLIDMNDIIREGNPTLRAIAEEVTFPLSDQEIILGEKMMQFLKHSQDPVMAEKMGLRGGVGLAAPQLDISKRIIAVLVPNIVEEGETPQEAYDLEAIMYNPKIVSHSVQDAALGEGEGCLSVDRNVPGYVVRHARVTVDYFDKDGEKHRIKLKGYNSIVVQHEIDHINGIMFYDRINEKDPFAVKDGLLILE

[6] = Inhibition of Haemophilus influenzae PDF assessed as formate release from fMAS peptide substrate after 20 mins by formate dehydrogenase coupled assay
Method in brief: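 Coupled assay in which formate released from the fMAS peptide is oxidized by formate dehydrogenase, reducing NAD to NADH, read as the rise in absorbance at 340. Reactions were started by adding PDF and velocities measured for 20 min at 25 °C. Values are the mean of at least 2 runs.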

[7] = system: Moraxella catarrhalis; test: Antibacterial activity against Moraxella catarrhalis 1502 by broth microdilution method; type: functional; method in brief: as §1
[8] = molecular target: T2, Peptide deformylase (Staphylococcus aureus, UniProt P68826); test: Inhibition of Staphylococcus aureus PDF assessed as formate release from fMAS peptide substrate after 20 mins by formate dehydrogenase coupled assay
T2 sequence (P68826 whole entry): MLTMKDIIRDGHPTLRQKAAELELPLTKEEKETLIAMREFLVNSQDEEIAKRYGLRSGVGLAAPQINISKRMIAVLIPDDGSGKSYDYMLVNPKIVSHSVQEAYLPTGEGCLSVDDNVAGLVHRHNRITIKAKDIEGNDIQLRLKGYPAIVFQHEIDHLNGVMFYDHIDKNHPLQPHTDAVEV

[9] = Metabolic stability of the compound in rat blood assessed as compound remaining at 2000 ng/mL after 2 hrs; type: ADME, tissue-based; settings: read-out: Stability
[10] = Metabolic stability of the compound in human blood assessed as compound remaining at 2000 ng/mL after 2 hrs; type: ADME, tissue-based; settings: read-out: Stability
Method in brief: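 Samples (n = 3) were spiked into fresh human blood at 2000 ng/mL, incubated at 37 °C for 120 min, and reported as % recovered at 2 h.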

Structure (SMILES) | MIC [1] [µg/mL] | MIC [2] [µg/mL] | MIC [3] [µg/mL] | MIC [4] [µg/mL] | pIC50 [5] | pIC50 [6] | MIC [7] [µg/mL] | pIC50 [8] | remaining at 2 h, 2000 ng/mL [9] [%] | remaining at 2 h, 2000 ng/mL [10] [%]
CC(C)(C)C(=O)NC(=O)[C@@H]1CCCN1C(=O)[C@H](CC1CCCC1)CN(O)C=O | 2 (≈ 5.06 µM) | 2 (≈ 5.06 µM) | 4 (≈ 10.1 µM) | 2 (≈ 5.06 µM) | 8.89 | 7.74 | ≤ 0.06 | 8.00 | 29 | 80.6
O=CN(O)C[C@@H](CC1CCCC1)C(=O)N1CCC[C@H]1C(=O)NC(=O)OC1CCCC1 | 1 (≈ 2.36 µM) | 0.5 (≈ 1.18 µM) | 1 (≈ 2.36 µM) | 0.125 (≈ 0.295 µM) | 9.59 | 8.51 | ≤ 0.06 | 8.85 | 0 | 57.5
O=CN(O)C[C@@H](CC1CCCC1)C(=O)N1CCC[C@H]1C(=O)NC(=O)OC1CCCCC1 | 1 (≈ 2.29 µM) | 0.25 (≈ 0.571 µM) | 0.5 (≈ 1.14 µM) | 0.125 (≈ 0.286 µM) | 9.52 | 8.64 | ≤ 0.06 | 8.82 | 0.4 | 45.8
O=CN(O)C[C@@H](CC1CCCC1)C(=O)N1CCC[C@H]1C(=O)NC(=O)OC1CCNCC1 | 16 (≈ 36.5 µM) | > 64 | > 64 | 8 (≈ 18.2 µM) | 8.85 | 8.57 | 1 (≈ 2.28 µM) | 8.23 |  | 
CC(C)NC(=O)NC(=O)[C@@H]1CCCN1C(=O)[C@H](CC1CCCC1)CN(O)C=O | 2 (≈ 5.04 µM) | 1 (≈ 2.52 µM) | 4 (≈ 10.1 µM) | 1 (≈ 2.52 µM) | 9.51 | 8.52 | ≤ 0.06 | 8.80 |  | 99.7
CC(C)(C)NC(=O)NC(=O)[C@@H]1CCCN1C(=O)[C@H](CC1CCCC1)CN(O)C=O | 1 (≈ 2.44 µM) | 1 (≈ 2.44 µM) | 1 (≈ 2.44 µM) | 0.125 (≈ 0.304 µM) | 9.66 | 8.62 | ≤ 0.06 | 8.92 |  | 
O=CN(O)C[C@@H](CC1CCCC1)C(=O)N1CCC[C@H]1C(=O)NC(=O)NC1CCC1 | 0.5 (≈ 1.22 µM) | 0.125 (≈ 0.306 µM) | 1 (≈ 2.45 µM) | 0.125 (≈ 0.306 µM) | 9.52 | 8.74 | ≤ 0.06 | 9.05 |  | 
O=CN(O)C[C@@H](CC1CCCC1)C(=O)N1CCC[C@H]1C(=O)NC(=O)NC1CCCC1 | 2 (≈ 4.73 µM) | 0.5 (≈ 1.18 µM) | 1 (≈ 2.37 µM) | 0.125 (≈ 0.296 µM) | 10.00 | 8.70 | ≤ 0.06 | 9.28 |  | 103
O=CN(O)C[C@@H](CC1CCCC1)C(=O)N1CCC[C@H]1C(=O)NC(=O)NC1CCCCC1 | 4 (≈ 9.16 µM) | 0.5 (≈ 1.15 µM) | 2 (≈ 4.58 µM) | 0.125 (≈ 0.286 µM) | 9.70 | 8.40 | ≤ 0.06 | 9.03 |  | 
O=CN(O)C[C@@H](CC1CCCC1)C(=O)N1CCC[C@H]1C(=O)NC(=O)NCc1ccccc1 | 2 (≈ 4.5 µM) | 0.5 (≈ 1.12 µM) | 0.5 (≈ 1.12 µM) | 0.125 (≈ 0.281 µM) | 9.72 | 8.19 | ≤ 0.06 | 8.77 |  | 
O=CN(O)C[C@@H](CC1CCCC1)C(=O)N1CCC[C@H]1C(=O)NC(=O)NCCc1ccccc1 | 4 (≈ 8.72 µM) | ≤ 0.06 | 0.5 (≈ 1.09 µM) | ≤ 0.06 | 9.92 | 8.44 | ≤ 0.06 | 9.07 |  | 92.2

The remaining lines, values ahead:

MIC [1] [µg/mL] | MIC [2] [µg/mL] | MIC [3] [µg/mL] | MIC [4] [µg/mL] | pIC50 [5] | pIC50 [6] | MIC [7] [µg/mL] | pIC50 [8] | remaining at 2 h, 2000 ng/mL [9] [%] | remaining at 2 h, 2000 ng/mL [10] [%] | Structure (SMILES)
0.125 (≈ 0.353 µM) | 2 (≈ 5.64 µM) | 4 (≈ 11.3 µM) | 2 (≈ 5.64 µM) | 9.04 | 8.32 | ≤ 0.06 | 8.66 |  |  | NC(=O)NC(=O)[C@@H]1CCCN1C(=O)[C@H](CC1CCCC1)CN(O)C=O
0.5 (≈ 1.2 µM) | 1 (≈ 2.41 µM) | 1 (≈ 2.41 µM) | 0.25 (≈ 0.602 µM) |  | 8.42 | ≤ 0.06 |  | 27.2 |  | O=CN(O)C[C@@H](CC1CCCC1)C(=O)N1CCC[C@H]1C(=O)NC(=O)c1ccccc1
0.125 (≈ 0.338 µM) | 1 (≈ 2.71 µM) | 4 (≈ 10.8 µM) | 1 (≈ 2.71 µM) | 8.72 | 7.89 | ≤ 0.06 | 8.35 |  |  | COC(=O)NC(=O)[C@@H]1CCCN1C(=O)[C@H](CC1CCCC1)CN(O)C=O
0.25 (≈ 0.652 µM) | 0.5 (≈ 1.3 µM) | 2 (≈ 5.22 µM) | 0.5 (≈ 1.3 µM) | 9.27 | 8.11 | ≤ 0.06 | 8.66 |  |  | CCOC(=O)NC(=O)[C@@H]1CCCN1C(=O)[C@H](CC1CCCC1)CN(O)C=O
0.25 (≈ 0.629 µM) | 0.25 (≈ 0.629 µM) | 4 (≈ 10.1 µM) | 0.25 (≈ 0.629 µM) | 9.32 | 8.33 | ≤ 0.06 | 8.70 | 0 | 49.6 | CC(C)OC(=O)NC(=O)[C@@H]1CCCN1C(=O)[C@H](CC1CCCC1)CN(O)C=O
0.25 (≈ 0.608 µM) | 1 (≈ 2.43 µM) | 1 (≈ 2.43 µM) | 0.25 (≈ 0.608 µM) | 9.28 | 8.49 | ≤ 0.06 | 8.47 | 27.6 | 52 | CC(C)(C)OC(=O)NC(=O)[C@@H]1CCCN1C(=O)[C@H](CC1CCCC1)CN(O)C=O
0.5 (≈ 1.22 µM) | 0.5 (≈ 1.22 µM) | 1 (≈ 2.44 µM) | 0.25 (≈ 0.611 µM) | 9.29 | 8.24 | ≤ 0.06 | 8.62 | 0 | 31.7 | O=CN(O)C[C@@H](CC1CCCC1)C(=O)N1CCC[C@H]1C(=O)NC(=O)OC1CCC1
0.5 (≈ 1.14 µM) | 1 (≈ 2.28 µM) | 2 (≈ 4.55 µM) | 0.25 (≈ 0.569 µM) | 9.18 | 8.51 | ≤ 0.06 | 8.36 | 9.5 | 23 | O=CN(O)C[C@@H](CC1CCCC1)C(=O)N1CCC[C@H]1C(=O)NC(=O)OC1CCOCC1
0.25 (≈ 0.679 µM) | 0.5 (≈ 1.36 µM) | 4 (≈ 10.9 µM) | 1 (≈ 2.71 µM) | 9.34 | 8.21 | ≤ 0.06 | 8.68 |  |  | CNC(=O)NC(=O)[C@@H]1CCCN1C(=O)[C@H](CC1CCCC1)CN(O)C=O
